From ChEMBL document CHEMBL1123139, “Antiandrogenic activity of a series of des-A-steroid derivatives” (1985)
“And” between values parts separate entries of the source, which are not always exact repeats. Equal values may be shown once.

Legend:
Cricetinae gen. sp. [1] = test: Local activity of untreated flank organ in hamster; Expressed as weight (mg); assay type: functional
In short: (§1)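 Male hamsters (100–110 g), castrated 7 days earlier, in groups of four. […] Test compound in 20 μL ethanol was applied daily to the right flank organ, and the contralateral organ received ethanol only. Animals were killed 24 h after the last treatment, and flank organs and prostate were weighed. Results are mean ± SEM.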

Cricetinae gen. sp. [2] = test: (§2) Local subcutaneous administration (1 mg); Expressed as weight (mg); assay type: functional; in short: as §1
Cricetinae gen. sp. [3] = test: as §2; assay type: functional; in short: as §1; remark: listed apart in the source
Rattus norvegicus [4] = test: In vivo percent increase in rat prostate weight on subcutaneous administration of testosterone propionate along with compound at dose 5 mg/day; Expressed as percent inhibition of weight increase, mg; assay type: functional, Prostate gland
In short: (§3)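 Immature male rats (70 g), castrated 24 h earlier, in groups of five. […] Controls received vehicle only (sesame oil with 5% benzyl alcohol). Rats were killed 24 h after the last dose, and prostate and seminal vesicles were excised and weighed.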

Rattus norvegicus [5] = test: In Vivo inhibition against increase in immature castrated rat seminal vesicles weight on subcutaneous administration of testosterone propionate at dose 5 mg/kg; assay type: functional
Rattus norvegicus [6] = test: In vivo percent increase in rat seminal vesicles weight on subcutaneous administration of testosterone propionate along with compound at dose 1 mg/day; Expressed as percent inhibition of weight increase, mg; assay type: functional
Rattus norvegicus [7] = test: In vivo percent increase in rat prostate weight on subcutaneous administration of testosterone propionate along with compound at dose 1 mg/day; Expressed as percent inhibition of weight increase, mg; assay type: functional, Prostate gland
Rattus norvegicus [8] = test: In vivo percent increase rat seminal vesicles weight on subcutaneous administration of testosterone propionate along with compound at dose 5 mg/day; Expressed as percent inhibition of weight increase, mg; assay type: functional; in short: as §3
Cricetinae gen. sp. [9] = test: (§4) Local subcutaneous administration (200 ug); Expressed as weight (mg); assay type: functional; in short: as §1
Cricetinae gen. sp. [10] = test: as §4; assay type: functional; in short: as §1; remark: listed apart in the source
Cricetinae gen. sp. [11] = test: Tocal activity of untreated flank organ in hamster; Expressed as weight (mg); assay type: functional; in short: as §1
Cricetinae gen. sp. [12] = test: (§5) Tocal subcutaneous administration (200 ug); Expressed as weight (mg); assay type: functional; in short: as §1
Cricetinae gen. sp. [13] = test: (§6) Tocal subcutaneous administration (1 mg); Expressed as weight (mg); assay type: functional; in short: as §1
Cricetinae gen. sp. [14] = test: as §5; assay type: functional; in short: as §1; remark: listed apart in the source
Cricetinae gen. sp. [15] = test: (§7) Tocal subcutaneous administration (40 ug); Expressed as weight (mg); assay type: functional; in short: as §1
Cricetinae gen. sp. [16] = test: as §6; assay type: functional; in short: as §1; remark: listed apart in the source
Cricetinae gen. sp. [17] = test: as §7; assay type: functional; in short: as §1; remark: listed apart in the source
Cricetinae gen. sp. [18] = test: (§8) Local subcutaneous administration (125 ug); Expressed as weight (mg); assay type: functional; in short: as §1
Cricetinae gen. sp. [19] = test: as §8; assay type: functional; in short: as §1; remark: listed apart in the source

Compound	Weight (Cricetinae gen. sp. [1])	Weight (Cricetinae gen. sp. [2]) [mg]	Weight (Cricetinae gen. sp. [3]) [mg]	Inhibition (Rattus norvegicus [4]) [%]	Inhibition of increase in weight (Rattus norvegicus [5]) [%]	also measured
CC1=C2CCC3(C)C(O)CCC3C2CCC1=O.CCC(=O)O[C@H]1CC[C@H]2[C@@H]3CCC4=CC(=O)CC[C@]4(C)[C@H]3CC[C@]12C	37.3 mg	36.8	144			
CC1(C)C(=O)CCC2C1CCC1(C)C(O)CCC21 (stereo unspecified)				49	63	
CC(=O)O[C@]1(C(C)=O)CC[C@H]2[C@@H]3C=C(Cl)C4=CC(=O)[C@@H]5C[C@@H]5[C@]4(C)[C@H]3CC[C@@]21C [CYPROTERONE ACETATE]						Inhibition (Rattus norvegicus [6]): 73%; Inhibition (Rattus norvegicus [7]): 90%
CCC(=O)O[C@H]1CC[C@H]2[C@@H]3CCC4=CC(=O)CC[C@]4(C)[C@H]3CC[C@]12C.CCC1=C2CCC3(C)C(O)CCC3C2CCC1=O	34.8 mg	27.8	134			
CCC(=O)O[C@H]1CC[C@H]2[C@@H]3CCC4=CC(=O)CC[C@]4(C)[C@H]3CC[C@]12C.CCC12CCC3=C(C)C(=O)CCC3C1CCC2O	35.2 mg	31.9	137			
CC1(C)C(=O)CCC2C1CCC1(C)C(O)CCC21.CCC(=O)O[C@H]1CC[C@H]2[C@@H]3CCC4=CC(=O)CC[C@]4(C)[C@H]3CC[C@]12C	36.7 mg	28.4	135			
CCC1=C2CCC3(C)C(OC(C)=O)CCC3C2CCC1=O (stereo unspecified)				50		Inhibition (Rattus norvegicus [8]): 50%
CC1=C2CCC3(C)C(O)CCC3C2CCC1=O (stereo unspecified)				27	54	
CCC(=O)O[C@H]1CC[C@H]2[C@@H]3CCC4=CC(=O)CC[C@]4(C)[C@H]3CC[C@]12C.CCC1=C2CCC3(C)C(OC(C)=O)CCC3C2CCC1=O	31.7 mg and 33 mg	16.8	143			Weight (Cricetinae gen. sp. [9]): 145 mg; Weight (Cricetinae gen. sp. [10]): 22.8 mg; Weight (Cricetinae gen. sp. [11]): 46.2 mg and 42.9 mg and 46.8 mg; Weight (Cricetinae gen. sp. [12]): 31.1 mg; Weight (Cricetinae gen. sp. [13]): 111 mg; Weight (Cricetinae gen. sp. [14]): 108 mg; Weight (Cricetinae gen. sp. [15]): 125 mg; Weight (Cricetinae gen. sp. [16]): 24.8 mg; Weight (Cricetinae gen. sp. [17]): 38.9 mg
CCC1=C2CCC3(C)C(O)CCC3C2CCC1=O (stereo in doubt; 5c)				59	73	
CCC(=O)O[C@H]1CC[C@H]2[C@@H]3CCC4=CC(=O)CC[C@]4(C)[C@H]3CC[C@]12C [TESTOSTERONE PROPIONATE]	37.6 mg and 49.4 mg					Weight (Cricetinae gen. sp. [18]): 165 mg and 171 mg; Weight (Cricetinae gen. sp. [19]): 37.6 mg and 48.5 mg
CCC12CCC3=C(C)C(=O)CCC3C1CCC2O (stereo unspecified)				10	50	
CC1=C2C=CC3(C)C(O)CCC3C2CCC1=O (stereo unspecified)				25	45	
